The record followed here is ChEMBL document CHEMBL1154067, “Antiviral and cytotoxic activities of aminoarylazo compounds and aryltriazene derivatives” (Bioorg Med Chem, 2009).

For orientation: EC50 means the concentration that produces a half-maximal response. As usually defined, the CC50 is the concentration giving 50% cytotoxicity.

The structures appear in SMILES notation. Calls of active or inactive are those of the source. Where only a bound is given, the exact number is not on record here.

In one data set the test system is Human immunodeficiency virus 1. The data set can be described thus: Antiviral activity against HIV1 infected in human MT4 cells assessed as inhibition of virus-induced cytopathicity after 4 days by MTT assay.
Details: not given
Format: functional, organism-based.
For the compound `CN(C)CCCN(/N=N/c1ccccc1)c1cccc(C(F)(F)F)c1`, the inhibition entry was “inactive”.

On to `FC(F)(F)c1cccc(/N=N/c2ccc(NC[C@@H]3CCCN4CCCC[C@H]34)c3c2CCCC3)c1`, for which the inhibition entry is “inactive”.

As to `Cc1ccc(/N=N/N(CCCN(C)C)c2ccccc2)cc1`, the inhibition entry is “inactive”.

In the case of `Fc1ccc(F)c(/N=N/Nc2cc(F)ccc2F)c1`, the inhibition entry was “inactive”.

Turning to `CN(C)CCCNc1ccc(/N=N/c2ccccc2)cc1`, the inhibition result was “inactive”.

The subject of a further data set is Human alphaherpesvirus 1. The data set can be described thus: Antiviral activity against HSV1 infected in Vero-76 cells after 3 days by plaque reduction assay. The settings on record: Human alphaherpesvirus 1, Vero 76, 72 h. Format: functional, organism-based.
`CN(C)CCCN(/N=N/c1ccccc1)c1cccc(C(F)(F)F)c1` returned an EC50 of 14 µM.

For the compound `FC(F)(F)c1cccc(/N=N/c2ccc(NC[C@@H]3CCCN4CCCC[C@H]34)c3c2CCCC3)c1`, the EC50 was > 50 µM.

On to `Cc1ccc(/N=N/N(CCCN(C)C)c2ccccc2)cc1`, for which the EC50 is > 100 µM.

For the compound `Fc1ccc(F)c(/N=N/Nc2cc(F)ccc2F)c1`, the EC50 is > 100 µM.

As to `CN(C)CCCNc1ccc(/N=N/c2ccccc2)cc1`, the EC50 was > 30 µM.

A further data set relates to Coxsackievirus B2. The data set can be described thus: Antiviral activity against Coxsackie virus type B2 virus infected in african green monkey Vero-76 cells after 3 days by plaque reduction assay. The class given is functional, organism-based. The following applies: Enterovirus B, Vero 76, 72 h. The method, boiled down: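 Vero 76 cells seeded at 2 × 10^5 cells/well, grown overnight to confluence at 37 °C in 5% CO2, then infected at 50–100 PFU/well. Unadsorbed virus removed. Overlay of DMEM with 1% inactivated FCS and 0.75% methylcellulose, with or without serial compound dilutions. After 3 days at 37 °C, fixed and stained with crystal violet in PBS/50% ethanol; plaques counted. EC50 is the concentration reducing plaque number by 50%.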
Consider `CN(C)CCCN(/N=N/c1ccccc1)c1cccc(C(F)(F)F)c1`, for which the EC50 was ≥ 20 µM.

As to `FC(F)(F)c1cccc(/N=N/c2ccc(NC[C@@H]3CCCN4CCCC[C@H]34)c3c2CCCC3)c1`, the concentration giving a half-maximal response (EC50) was > 50 µM.

As to `Cc1ccc(/N=N/N(CCCN(C)C)c2ccccc2)cc1`, the EC50 was > 100 µM.

The compound `Fc1ccc(F)c(/N=N/Nc2cc(F)ccc2F)c1` registered an EC50 of 50 µM.

Take `CN(C)CCCNc1ccc(/N=N/c2ccccc2)cc1`: the EC50 is > 30 µM.

The next data set deals with Yellow fever virus. The data set can be described thus: Antiviral activity against Yellow fever virus infected in BHK-21 cells assessed as inhibition of virus-induced cytopathicity after 3 to 4 days by MTT assay. The class given is functional, organism-based.
Details: not given
A general note: Damage to the host cells serves as the signal in cytopathic effect assays.
On to `CN(C)CCCN(/N=N/c1ccccc1)c1cccc(C(F)(F)F)c1`, for which the EC50 was ≥ 49 µM.

`FC(F)(F)c1cccc(/N=N/c2ccc(NC[C@@H]3CCCN4CCCC[C@H]34)c3c2CCCC3)c1`: the EC50 was > 14 µM.

With `Cc1ccc(/N=N/N(CCCN(C)C)c2ccccc2)cc1`, the EC50 was > 100 µM.

`Fc1ccc(F)c(/N=N/Nc2cc(F)ccc2F)c1`: the EC50 was > 100 µM.

On to `CN(C)CCCNc1ccc(/N=N/c2ccccc2)cc1`, for which the EC50 is ≥ 31 µM.

Tested on in the next data set: not listed separately
The data set can be described thus: (§1) Cytotoxicity against african green monkey Vero 76 cells by crystal violet staining. The class given is cell-based. The following applies: chlorocebus sabaeus, Vero 76 cells. In short, it runs like this: (§2)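 Mock-infected Vero 76 seeded at 4 × 10^5 cells/mL, run in parallel with plaque assays, with or without serial compound dilutions. Cell number of monolayers determined by crystal violet staining. CC50 = concentration reducing viable cell number 50%.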
`CN(C)CCCN(/N=N/c1ccccc1)c1cccc(C(F)(F)F)c1` showed a CC50 of 20 µM.

In the next data set the test system is Vero. The description is as §1. The class given is cell-based. The settings on record: chlorocebus sabaeus, vero. The method, boiled down:
as §2
Take `FC(F)(F)c1cccc(/N=N/c2ccc(NC[C@@H]3CCCN4CCCC[C@H]34)c3c2CCCC3)c1`: the CC50 turned out to be 50 µM.

`Cc1ccc(/N=N/N(CCCN(C)C)c2ccccc2)cc1` registered a CC50 of 100 µM.

Regarding `Fc1ccc(F)c(/N=N/Nc2cc(F)ccc2F)c1`, the CC50 is ≥ 100 µM.

Turning to `CN(C)CCCNc1ccc(/N=N/c2ccccc2)cc1`, half-maximal cytotoxicity (CC50) was put at 30 µM.

The subject of a further data set is Poliovirus 1. The data set can be described thus: Antiviral activity against Human poliovirus 1 strain Sabin after 2 days by plaque reduction assay. Format: functional.
Details: not given
On the technique in general: Plaque reduction counts the foci of infection that form in a cell layer.
Take `FC(F)(F)c1cccc(/N=N/c2ccc(NC[C@@H]3CCCN4CCCC[C@H]34)c3c2CCCC3)c1`: the outcome was inactive.

With `CN(C)CCCNc1ccc(/N=N/c2ccccc2)cc1`, the result was inactive.

The same data set, now with this note: Enterovirus C, 48 h.
As to `CN(C)CCCN(/N=N/c1ccccc1)c1cccc(C(F)(F)F)c1`, the EC50 is > 20 µM.

Regarding `Cc1ccc(/N=N/N(CCCN(C)C)c2ccccc2)cc1`, the EC50 was > 100 µM.

`Fc1ccc(F)c(/N=N/Nc2cc(F)ccc2F)c1`: the EC50 was > 100 µM.

For a further data set, the system named is Vaccinia virus. The data set can be described thus: Antiviral activity against Vaccinia virus after 3 days by plaque reduction assay. Format: functional, organism-based. The following applies: Orthopoxvirus vaccinia.
In the case of `CN(C)CCCN(/N=N/c1ccccc1)c1cccc(C(F)(F)F)c1`, the result was inactive.

Consider `FC(F)(F)c1cccc(/N=N/c2ccc(NC[C@@H]3CCCN4CCCC[C@H]34)c3c2CCCC3)c1`, for which the result was inactive.

In the case of `Cc1ccc(/N=N/N(CCCN(C)C)c2ccccc2)cc1`, the outcome was inactive.

Regarding `Fc1ccc(F)c(/N=N/Nc2cc(F)ccc2F)c1`, the result was inactive.

Regarding `CN(C)CCCNc1ccc(/N=N/c2ccccc2)cc1`, the result was inactive.

Tested on in a further data set: not listed separately
The data set can be described thus: Cytotoxicity against hamster BHK21 cells assessed as reduction in cell viability after 48 to 96 hrs by MTT assay. The settings on record: BHK21 cells. The class given is cell-based, Mesocricetus auratus, BHK-21. The method, boiled down: (§3)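 Mock-infected cells in maintenance medium, MDBK at 6 × 10^5 and BHK at 1 × 10^6 cells/mL initial density, with or without serial compound dilutions. Run in parallel with antiviral assays. Viability by MTT after 48–96 h at 37 °C, 5% CO2. CC50 = concentration reducing viability 50%.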
For the compound `CN(C)CCCN(/N=N/c1ccccc1)c1cccc(C(F)(F)F)c1`, the CC50 worked out at 49 µM.

The data set is the same for the next values; noted with them: bhk-21.
In the case of `FC(F)(F)c1cccc(/N=N/c2ccc(NC[C@@H]3CCCN4CCCC[C@H]34)c3c2CCCC3)c1`, the CC50 came out at 14 µM.

`Cc1ccc(/N=N/N(CCCN(C)C)c2ccccc2)cc1`: the CC50 is > 100 µM.

As for `Fc1ccc(F)c(/N=N/Nc2cc(F)ccc2F)c1`, the CC50 is > 100 µM.

Take `CN(C)CCCNc1ccc(/N=N/c2ccccc2)cc1`: the CC50 came out at 31 µM.

The test system of a further data set is Vesicular stomatitis virus. The data set can be described thus: Antiviral activity against Vesicular stomatitis virus after 2 days by plaque reduction assay. Format: functional, organism-based.
Details: not given
On to `CN(C)CCCN(/N=N/c1ccccc1)c1cccc(C(F)(F)F)c1`, for which the result was inactive.

For `FC(F)(F)c1cccc(/N=N/c2ccc(NC[C@@H]3CCCN4CCCC[C@H]34)c3c2CCCC3)c1`, the result was inactive.

Consider `Cc1ccc(/N=N/N(CCCN(C)C)c2ccccc2)cc1`, for which the result was inactive.

As to `Fc1ccc(F)c(/N=N/Nc2cc(F)ccc2F)c1`, the outcome was inactive.

Take `CN(C)CCCNc1ccc(/N=N/c2ccccc2)cc1`: the result was inactive.

Tested on in the next data set: not listed separately
The data set can be described thus: Cytotoxicity against MDBK cells after 48 to 96 hrs by MTT assay. Format: cell-based, Bos taurus. The settings on record: cattle, MDBK cells. The method, boiled down:
as §3
(In general: Tetrazolium assays rely on reduction of a dye to a coloured formazan, in cell work by metabolically active cells.)
Consider `CN(C)CCCN(/N=N/c1ccccc1)c1cccc(C(F)(F)F)c1`, for which the midpoint of cytotoxicity, the CC50, lay at 38 µM.

Still in this data set, the particulars now being: cattle, mdbk.
`FC(F)(F)c1cccc(/N=N/c2ccc(NC[C@@H]3CCCN4CCCC[C@H]34)c3c2CCCC3)c1` registered a CC50 of 30 µM.

For `Cc1ccc(/N=N/N(CCCN(C)C)c2ccccc2)cc1`, the CC50 is > 100 µM.

For `Fc1ccc(F)c(/N=N/Nc2cc(F)ccc2F)c1`, the CC50 is > 100 µM.

Regarding `CN(C)CCCNc1ccc(/N=N/c2ccccc2)cc1`, the half-maximal cytotoxic concentration (CC50) was found to be 58 µM.

A further data set concerns Respiratory syncytial virus. The data set can be described thus: Antiviral activity against Respiratory syncytial virus A2 infected in Vero-76 cells after 5 days by plaque reduction assay. Format: functional, organism-based. The following applies: human respiratory syncytial virus, A2, Vero 76, 120 h.
Regarding `CN(C)CCCN(/N=N/c1ccccc1)c1cccc(C(F)(F)F)c1`, the EC50 was > 20 µM.

Regarding `FC(F)(F)c1cccc(/N=N/c2ccc(NC[C@@H]3CCCN4CCCC[C@H]34)c3c2CCCC3)c1`, the EC50 is > 50 µM.

Consider `Cc1ccc(/N=N/N(CCCN(C)C)c2ccccc2)cc1`, for which the EC50 is > 100 µM.

For `Fc1ccc(F)c(/N=N/Nc2cc(F)ccc2F)c1`, the EC50 is 8 µM.

In turn, `CN(C)CCCNc1ccc(/N=N/c2ccccc2)cc1` returned an EC50 of 25 µM.

A further data set has as its system Mammalian orthoreovirus 1. The data set can be described thus: Antiviral activity against Reovirus-1 infected in BHK-21 cells assessed as inhibition of virus-induced cytopathicity after 3 to 4 days by MTT assay. The class given is functional, organism-based. The settings on record: Mammalian orthoreovirus 1, BHK-21. The method, boiled down:
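BHK-21 cells seeded at 5 × 10^4 cells/well, grown overnight to confluent monolayers at 37 °C in 5% CO2, then infected at m.o.i. 0.01 in serum-free medium. One hour later, MEM Earle's with 1% final inactivated FCS added, with or without serial compound dilutions. Viability read by MTT after 3–4 days at 37 °C. EC50 is the concentration giving 50% protection from cytopathogenicity.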
As to `CN(C)CCCN(/N=N/c1ccccc1)c1cccc(C(F)(F)F)c1`, the EC50 is > 49 µM.

Take `FC(F)(F)c1cccc(/N=N/c2ccc(NC[C@@H]3CCCN4CCCC[C@H]34)c3c2CCCC3)c1`: the EC50 was > 14 µM.

As to `Cc1ccc(/N=N/N(CCCN(C)C)c2ccccc2)cc1`, the EC50 was > 100 µM.

Regarding `Fc1ccc(F)c(/N=N/Nc2cc(F)ccc2F)c1`, the EC50 is > 100 µM.

Consider `CN(C)CCCNc1ccc(/N=N/c2ccccc2)cc1`, for which the EC50 is > 31 µM.

Another data set relates to MT4. The data set can be described thus: (§4) Cytotoxicity against human MT4 cells after 96 hrs by MTT assay. The following applies: mt4, 96 h. The class given is cell-based. The method, boiled down:
(§5)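 Exponentially growing mock-infected MT-4 seeded at 1 × 10^5 cells/mL in RPMI-1640 with 10% FCS, penicillin and streptomycin. Incubated with or without serial compound dilutions at 37 °C, 5% CO2. Viability by MTT after 96 h. CC50 = concentration reducing viability 50%.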
`FC(F)(F)c1cccc(/N=N/c2ccc(NC[C@@H]3CCCN4CCCC[C@H]34)c3c2CCCC3)c1` registered a CC50 of 15 µM.

`Cc1ccc(/N=N/N(CCCN(C)C)c2ccccc2)cc1`: it took 18 µM to reach half-maximal cytotoxicity (CC50).

`Fc1ccc(F)c(/N=N/Nc2cc(F)ccc2F)c1`: the CC50 was ≥ 100 µM.

`CN(C)CCCNc1ccc(/N=N/c2ccccc2)cc1`: the CC50 was found to be 17 µM.

Tested on in a further data set: not listed separately
The description is as §4. The settings on record: MT4 cells. The class given is cell-based. In short, it runs like this:
as §5
As for `CN(C)CCCN(/N=N/c1ccccc1)c1cccc(C(F)(F)F)c1`, the CC50 at 96 h stood at 14 µM.

For the next data set, the system named is Bovine viral diarrhea virus 1. The data set can be described thus: Antiviral activity against Bovine viral diarrhea virus infected in MDBK cells assessed as inhibition of virus-induced cytopathicity after 3 to 4 days by MTT assay. The class given is functional, organism-based. The settings on record: Bovine viral diarrhea virus isolates and strains.
With `CN(C)CCCN(/N=N/c1ccccc1)c1cccc(C(F)(F)F)c1`, the concentration giving a half-maximal response (EC50) was > 38 µM.

Consider `FC(F)(F)c1cccc(/N=N/c2ccc(NC[C@@H]3CCCN4CCCC[C@H]34)c3c2CCCC3)c1`, for which the EC50 came out at 7 µM.

On to `Cc1ccc(/N=N/N(CCCN(C)C)c2ccccc2)cc1`, for which the EC50 is > 100 µM.

On to `Fc1ccc(F)c(/N=N/Nc2cc(F)ccc2F)c1`, for which the EC50 was > 100 µM.

In the case of `CN(C)CCCNc1ccc(/N=N/c2ccccc2)cc1`, the EC50 worked out at 1.6 µM.
